This is a sample that favours compounds with a hit; in the whole collection about 12% have one here.
RAM inhibit: blocks the yeast RAM network. 190,000 tested, 1.8% active. S. cerevisiae dse1pr::URA3 reporter, 5-FOA growth OD615, 2 d; analog-sensitive cbk1-as2 kinase mutant strain. inhibition, % at 50 µM;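 active = inhibition above a set limit, 3 SD over mean compound inhibition, cut at about 8.4% in these data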;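 also: inhibition rescues growth on 5-FOA so higher OD means more RAM inhibition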
Lmaj promast: inhibitors of Leishmania major promastigote growth; inhibition, % at 10 µM; Leishmania major promastigotes, resazurin fluorescence viability; 200,000 tested, 9% active; in the data active = inhibition above about 50%;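 also: promastigotes grown with compound for 44 hours at 28 °C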
ABCB1 block: inhibitors of human ABCB1 transporter, ABCG2 counter-screen; CCRF-Adr cells, JC-1 efflux, flow cytometry; 190,000 tested, 0.067% active; P08183; inhibition, % at 6.6 µM; in the data active = inhibition above about 40%;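 also: higher value means more JC-1 retained so stronger ABCB1 efflux block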
WT yeast gro inh: growth inhibition of WT yeast, mitochondrial fusion screen. mitochondrial fusion phenotypic screen, WT strain. inhibition, % at 10 µM. 190,000 tested, 2.1% active. AID 1362; in the data active = inhibition above about 58%; tested in S. cerevisiae
ABCG2 block: blocks JC-1 efflux by human ABCG2 transporter; IgMXP3 cells, flow cytometry; 190,000 tested, 0.1% active; AID 1325; Q9UNQ0; inhibition, % at 6.6 µM;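 active = inhibition above 80%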
Target sequence (Q9UNQ0 whole entry, looked up): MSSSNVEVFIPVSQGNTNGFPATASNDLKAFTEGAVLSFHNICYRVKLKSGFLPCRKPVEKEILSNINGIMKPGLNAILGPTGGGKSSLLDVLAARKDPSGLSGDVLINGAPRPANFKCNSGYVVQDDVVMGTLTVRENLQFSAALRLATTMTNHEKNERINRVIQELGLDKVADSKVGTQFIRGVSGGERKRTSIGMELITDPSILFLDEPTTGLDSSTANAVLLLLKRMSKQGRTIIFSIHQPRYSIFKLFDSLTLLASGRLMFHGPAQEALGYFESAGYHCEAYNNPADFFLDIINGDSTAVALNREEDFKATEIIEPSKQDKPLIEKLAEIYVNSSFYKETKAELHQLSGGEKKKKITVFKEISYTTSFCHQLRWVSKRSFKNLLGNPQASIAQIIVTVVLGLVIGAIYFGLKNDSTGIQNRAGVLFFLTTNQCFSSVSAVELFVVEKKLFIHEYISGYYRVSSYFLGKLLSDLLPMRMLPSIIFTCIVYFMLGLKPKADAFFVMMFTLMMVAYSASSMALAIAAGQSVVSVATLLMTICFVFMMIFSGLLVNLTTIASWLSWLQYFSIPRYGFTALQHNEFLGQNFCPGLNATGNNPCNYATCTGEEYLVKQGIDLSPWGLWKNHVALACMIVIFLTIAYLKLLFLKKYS
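Test system: IgMXP3 (ABCG2) plus far-red-tagged CCRF-Adr (ABCB1) cells. Reagent: JC-1 dye as substrate. Timing: 10 min exposure at 25 °C with rotation, no wash. Measured by: flow cytometric JC-1 green MFI at 530 nm. Read-out: percent efflux inhibition, scaled nicardipine 100% to DMSO 0%. Control set: nicardipine and DMSO wells.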
Of the large screens only hits and unclear results are named; the others gave an inactive call.

C/C(=N\NC(=O)c1ccc(Cn2cc([N+](=O)[O-])cn2)o1)c1cccc(NC(=O)C(C)C)c1	none
C/C(Cn1nc([N+](=O)[O-])cc1C)=N\NC(=O)COc1c(Cl)cc(Cl)cc1Cl	none
CCOc1cc(S(=O)(=O)N2CCCCC2)ccc1Cl	none
CC(C)CC(C(=O)NC(C)(C)C)N(Cc1cccs1)C(=O)c1snc(C(N)=O)c1N (stereo not drawn)	none
O=C(Nc1ccc(Cl)cc1)C1CCN(C(=O)NC2CCCCC2)CC1	none
CCCCOc1ccc(C(O)C(CN2CCCCC2)c2ccccc2)cc1 (stereo not drawn)	Lmaj promast 70
O=C(NC(Cc1c[nH]c2ccccc12)C(=O)Nc1ccc(OC(F)(F)F)cc1)c1cccs1 (stereo not drawn)	WT yeast gro inh 88
O=C(c1ccc(Cl)cc1)C(Cn1cncn1)C(Sc1ccccc1)c1ccccc1 (stereo not drawn)	RAM inhibit 9.8, Lmaj promast 92
COc1ccc(CN2CCCC(C(=O)c3ccc(SC)cc3)C2)cc1Cn1cccn1 (stereo not drawn)	Lmaj promast 90
COC(=O)/C(C#N)=C/c1c(Oc2cc(C)cc(C)c2)nc2c(C)cccn2c1=O	RAM inhibit 9.1, Lmaj promast 97.4
O=C(COC(=O)CCCSc1nc2ccccc2[nH]1)Nc1ccc(Cl)cc1	none
O=C(Nc1ccc(S(=O)(=O)NCc2ccco2)cc1)c1ccc2ccccc2n1	Lmaj promast 51.8
COc1ccc(C(CCN)Cc2ccccc2)cc1 (stereo not drawn)	Lmaj promast 51
COc1ccc(C(=O)NCc2nc3ccccc3[nH]2)cc1OC	none
Cc1cccc(NC(=O)c2ccc([N+](=O)[O-])s2)c1C	Lmaj promast 100.1
O=C1c2[nH]nc(-c3ccccc3O)c2C(c2cccc(Cl)c2)N1Cc1ccco1 (stereo not drawn)	Lmaj promast 79
CCOC(=O)N1CCC(Nc2ccc(N3C(=O)C4CCCCC4C3=O)cc2[N+](=O)[O-])CC1 (stereo not drawn)	none
CCc1ccccc1NC(=O)C(CC)Sc1nc2cc3c(cc2c(=O)n1Cc1ccco1)OCO3 (stereo not drawn)	Lmaj promast 100
Cc1ccc(C(=O)COC(=O)CCCC(=O)Nc2cc(C(F)(F)F)ccc2Cl)cc1C	none
CCC(CC)NCc1ccc2c(c1)c1ccccc1n2CC	Lmaj promast 95
CCC(c1nnnn1C1CCCCC1)N1CCN(C2CCCC2)CC1 (stereo not drawn)	Lmaj promast 65
Cc1ccccc1CN1CCSc2sccc2C1=O	none
COc1ccccc1NC(=S)N1CCN(C/C=C/c2ccccc2)CC1	Lmaj promast 67
COCC(C)n1c(C)cc(C(=O)CSc2nnnn2-c2ccc(O)cc2)c1C (stereo not drawn)	Lmaj promast 73
c1ccc2c(c1)ncn2CCCOc1ccc2c(c1)CCC2	WT yeast gro inh 65.3
COc1cc(/C=C/C(=O)N2CCCc3ccccc32)cc(OC)c1OC	Lmaj promast 50
Cc1ccc2nc(NCc3ccccc3)[nH]c2c1	Lmaj promast 65
O=C(NCc1ccco1)/C(=C\C=C\c1ccccc1)NC(=O)c1ccccc1Br	none
[O-]/C(=C(\C(=S)NCc1ccccc1)[n+]1ccccc1)c1ccc(Cl)s1	none
N#C/C(=C\C1CC2C=CC1C2)c1nc2ccccc2[nH]1 (stereo not drawn)	Lmaj promast 56
Cc1ccc(C(=O)NCCCc2ccccc2)s1	none
CN1CCC(N(C)C(=O)COc2ccc(S(=O)(=O)N3CCOCC3)cc2)CC1	none
OC(Cc1cccnc1)(Cc1cccnc1)c1cc2ccccc2[nH]1	Lmaj promast 55.2
COc1cccc(NC(=O)CCN2C(=O)c3ccc([N+](=O)[O-])cc3C2=O)c1	none
Cc1nn(-c2ccccc2)c2sc(C(=O)N(CC(=O)NC(C)(C)C)Cc3ccco3)cc12	Lmaj promast 60
Cc1cc(C)c(NC(=O)COC(=O)/C=C/c2cccs2)c(C)c1	none
COCC(C)n1c(SCC(=O)c2cc(C)n(C)c2C)nc2ccccc2c1=O (stereo not drawn)	Lmaj promast 84
CCN(CC)C(=O)CC(c1ccc(F)cc1)c1ccc(OC)cc1 (stereo not drawn)	none

From PubChem
